Reference: ChEMBL document CHEMBL1152615, “Cytosporones, coumarins, and an alkaloid from the endophytic fungus Pestalotiopsis sp. isolated from the Chinese mangrove plant Rhizophoramucronata” (Bioorg Med Chem, 2009)
Calls of active or inactive are those of the source.

How the values were obtained:
Assay type in all cases: functional, cell-based
[1] = test system: L5178Y; test: Cytotoxicity against mouse L5178Y cells
In short: (§1)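 MTT assay. Cells kept in RPMI-1640 with Na-carbonate (pH 7.2) plus 10% FCS, at 37 °C under humidified 5% CO2/95% air. Seeded at 1500 cells/mL and exposed for 72 h to compounds in DMSO at several concentrations, with an initial test concentration of 10 µg/mL. MTT added for 3 h, then DMSO for 1 h to lyse cells; absorbance read at 595 nm. Negative control was medium with 0.1% EGMME/DMSO.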

[2] = test system: HeLa; test: Cytotoxicity against human HeLa cells; in short: as §1
[3] = test system: PC-12; test: Cytotoxicity against rat PC12 cells; in short: as §1

Measured: Activity

CCOC(=O)Cc1cc(O)cc(O)c1C(=O)CCCCCC(C)O (centres undefined)
inactive: [1] | [2] | [3]

COc1cc(OC)c2oc(=O)c(C(O)C(C)O)cc2c1 (centres undefined)
inactive: [1] | [2] | [3]

COc1cc(OC)c2oc(=O)c(CO)cc2c1
inactive: [1] | [2] | [3]

COc1cc(OC)c2oc(=O)c(CC(O)CO)cc2c1 (centres undefined)
inactive: [1] | [2] | [3]

CC(O)CCCCCC1OC(=O)Cc2cc(O)cc(O)c21 (centres undefined)
inactive: [1] | [2] | [3]

CC(=O)OC(C)CCCCCC1OC(=O)Cc2cc(O)cc(O)c21 (centres undefined)
inactive: [1] | [2] | [3]

COc1cc(O)c2oc(=O)c(CC(O)CO)cc2c1 (centres undefined)
inactive: [1] | [2] | [3]

COC(=O)Cc1cc(O)cc(O)c1C(=O)CCCCCC(C)O (centres undefined)
inactive: [1] | [2] | [3]

COc1cc(OC)c2oc(=O)c(CC(C)O)cc2c1 (centres undefined)
inactive: [1] | [2] | [3]

CCCCCCCC1OC(=O)Cc2cc(O)cc(O)c21 (centres undefined)
inactive: [1] | [2] | [3]

COc1cc(O)cc2cc(CO)c(=O)oc12
inactive: [1] | [2] | [3]

CC(=O)OCCCCCCCC1OC(=O)Cc2cc(O)cc(O)c21 (centres undefined)
inactive: [1] | [2] | [3]

CCCCCCCC(=O)c1c(O)cc(O)cc1CC(=O)OC
inactive: [1] | [2] | [3]
